Activity calls are given as the source filed them. No cut-off for these calls is given here.
Assays:
L1210 = test: Concentration to inhibit growth of murine leukemia cells in culture by 50%.; type: functional, cell-based; settings: Mus musculus
How it was run: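 Murine L1210 leukemia cells were grown in culture with drug for 40 h. IC50 is the drug concentration, in nM, that inhibits growth by 50%.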

Nucleic Acid [1] = test: Binding constant to poly[d(G-C)] by ethidium bromide displacement; type: nucleic-acid assay
Nucleic Acid [2] = test: Binding constant to poly[d(A-T)] by ethidium bromide displacement; type: nucleic-acid assay
[3] = system: Lewis lung carcinoma cell line; test: Percentage increase in lifespan of mice treated at 65 mg/kg/day on days 5, 9, 13 after intravenous inoculation of lewis lung carcinoma cells; type: functional, Mus musculus
How it was run: (§1)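 Mice were given 10^6 Lewis lung carcinoma cells intravenously. Drug was dosed intraperitoneally on days 5, 9 and 13 as a solution in 0.1 mL of 30% v/v ethanol/water, with groups of six animals. Read-out was the percentage increase in lifespan of treated tumor-bearing mice.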

[4] = system: Lewis lung carcinoma cell line; test: Percentage increase in lifespan of mice treated at 100 mg/kg/day on days 5, 9, 13 after intravenous inoculation of lewis lung carcinoma cells; type: functional, Mus musculus; how it was run: as §1
P388 [5] = test: Percentage increase in lifespan of mice treated at 100 mg/kg/day on days 1, 5, 9 after intravenous inoculation of P388 leukemia cells; type: functional, Mus musculus; settings: for ILS at 100 mg/kg/day: Mus musculus, P388
[6] = system: Lewis lung carcinoma cell line; test: Percentage increase in lifespan of mice treated at 100 mg/kg/day on days 5, 9, 13 after intravenous up to the toxic dose levels tested; type: functional, organism-based; settings: Mus musculus
How it was run: (§2)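 Mice were inoculated intravenously with 10^6 Lewis lung carcinoma cells. Drug was given ip in 30% v/v ethanol/water on days 5, 9 and 13. ILS is the percentage increase in lifespan at the optimal dose, with six animals per group.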

P388 [7] = test: Percentage increase in lifespan of mice treated at 100 mg/kg/day on days 1, 5, 9 after intraperitoneal inoculation of P388 leukemia cells
[8] = system: Lewis lung carcinoma cell line; test: Percentage increase in lifespan of mice treated at 150 mg/kg/day on days 5, 9, 13 after intravenous inoculation of lewis lung carcinoma cells; type: functional, Mus musculus; how it was run: as §1
P388 [9] = test: Percentage increase in lifespan of mice treated at 45 mg/kg/day on days 1, 5, 9 after intraperitoneal up to the toxic dose levels tested; settings: Mus musculus
P388 [10] = test: Percentage increase in lifespan of mice treated at 150 mg/kg/day on days 1, 5, 9 after intraperitoneal up to the toxic dose levels tested; settings: Mus musculus
P388 [11] = test: Percentage increase in lifespan of mice treated at 65 mg/kg/day on days 1, 5, 9 after […] up to the toxic dose levels tested; type: functional, organism-based; settings: Mus musculus
How it was run: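 Mice were inoculated intraperitoneally with 10^6 P388 leukemia cells. Drug was given ip in 30% v/v ethanol/water on days 1, 5 and 9. ILS is the percentage increase in lifespan of treated over untreated tumor-bearing animals at the optimal dose, with six animals per group. Values above 20% count as significant, and long-term survivors were scored at 50 days.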

Nucleic Acid [12] = test: Binding constant for poly[d(G-C)] by ethidium bromide displacement; type: nucleic-acid assay
Nucleic Acid [13] = test: Binding constant for poly[d(A-T)] by ethidium bromide displacement; type: nucleic-acid assay
P388 [14] = test: Percentage increase in lifespan of mice treated at 100 mg/kg/day on days 1, 5, 9 after intraperitoneal up to the toxic dose levels tested; settings: Mus musculus
P388 [15] = test: Percentage increase in lifespan of mice treated at 225 mg/kg/day on days 1, 5, 9 after intraperitoneal inoculation of P388 leukemia cells
[16] = pKa determined in aqueous solutions spectrophotometrically
[17] = system: Lewis lung carcinoma cell line; test: Percentage increase in lifespan of mice treated at 65 mg/kg/day on days 5, 9, 13 after intravenous up to the toxic dose levels tested; type: functional, organism-based; settings: Mus musculus; how it was run: as §2
P388 [18] = test: Percentage increase in lifespan of mice treated at 65 mg/kg/day on days 1, 5, 9 after intraperitoneal up to the toxic dose levels tested; settings: Mus musculus
P388 [19] = test: Percentage increase in lifespan of mice treated at 65 mg/kg/day on days 1, 5, 9 after intraperitoneal inoculation of P388 leukemia cells

Row | SMILES | IC50 (L1210) [nM] | Log K (Nucleic Acid [1]) | Log K (Nucleic Acid [2]) | ILS [6] | ILS (P388 [7]) | also measured
1 | CN(C)CCNC(=O)c1cccc2ccc(-c3ccncc3)nc12 | 170 | 6.32 | 5.82 |  |  | ILS [3]: 191
2 | CN(C)CCNC(=O)c1cccc2ccc(-c3ccccc3)nc12 |  | 5.92 | 5.98 |  |  | ILS at 100 mg/kg/day ([4]; Mus musculus, Lewis lung carcinoma): 70%; ILS at 100 mg/kg/day (P388 [5]): 91%
3 | CN(C)CCNC(=O)c1cccc2ccc(-c3ccc(S(C)(=O)=O)cc3)nc12 | 5800 |  | 5.68 | inactive | 29 | 
4 | CN(C)CCNC(=O)c1cccc2ccc(-c3ccc([N+](=O)[O-])cc3)nc12 | 290 | 6.13 | 6.28 |  |  | ILS [3]: 85; ILS (P388 [5]): 58
5 | CN(C)CCNC(=O)c1cccc2ccc(-c3ccc(I)cc3)nc12 | 400 | 6.87 | 6.8 | inactive | 48 | 
6 | CN(C)CCNC(=O)c1cccc2ccc(-c3ccc(N)cc3)nc12 | 200 | 6.96 | 6.42 |  | 28 | ILS [8]: 59
7 | CN(C)CCNC(=O)c1cccc2ccc(-c3ccc(NS(C)(=O)=O)cc3)nc12 | 1330 | 6.22 | 6.04 |  |  | ILS (P388 [9]): inactive
8 | CN(C)CCNC(=O)c1cccc2ccc(-c3ccc(-c4ccccc4)cc3)nc12 | 1290 | 6.96 | 6.88 |  |  | ILS (P388 [10]): inactive
9 | CN(C)CCCCNC(=O)c1cccc2ccc(-c3ccccc3)nc12 | 680 | 5.89 | 6.19 |  | 93 | 
10 | CC(=O)Nc1ccc(-c2ccc3cccc(C(=O)NCCN(C)C)c3n2)cc1 | 600 |  |  |  |  | ILS (P388 [11]): inactive; Log K (Nucleic Acid [12]): 7.07; Log K (Nucleic Acid [13]): 6.49
11 | CN(C)CCNC(=O)c1cccc2ccc(-c3ccc(F)cc3)nc12 | 730 | 6.66 | 6.74 | inactive | 24 | 
12 | CN(C)CCCCCNC(=O)c1cccc2ccc(-c3ccccc3)nc12 | 1300 | 5.73 | 5.9 | inactive |  | ILS (P388 [11]): inactive
13 | CN(C)CCNC(=O)c1cccc2ccc(-c3ccc(C(F)(F)F)cc3)nc12 | 2100 | 6.72 | 6.64 | inactive |  | ILS (P388 [14]): inactive
14 | COc1cccc(-c2ccc3cccc(C(=O)NCCN(C)C)c3n2)c1 | 860 | 6.41 | 6.3 |  |  | ILS (P388 [15]): 46
15 | CN(C)CCNC(=O)c1cccc2ccc(-c3ccc(Cl)cc3)nc12 | 1170 | 5.99 | 6.08 |  | 52 | pKa [16]: 2.42; ILS [3]: 45
16 | O=C(NCCNCCO)c1cccc2ccc(-c3ccccc3)nc12 | 36 | 6.31 | 6.22 |  |  | ILS [17]: inactive; ILS (P388 [18]): inactive
17 | CN(C)CCNC(=O)c1cccc2ccc(-c3ccccn3)nc12 | 1640 | 5.85 | 5.82 |  |  | ILS [4]: 84; ILS (P388 [5]): 73
18 | CN(C)CCNC(=O)c1cccc2ccc(-c3cccc(Cl)c3)nc12 | 1200 | 6.47 | 6.05 |  |  | ILS [17]: inactive; ILS (P388 [19]): 40
19 | CN(C)CCNC(=O)c1cccc2ccc(-c3cccnc3)nc12 | 840 | 6.09 | 5.81 |  | 58 | ILS [4]: 55
20 | COc1ccc(-c2ccc3cccc(C(=O)NCCN(C)C)c3n2)cc1 | 1290 | 6.27 | 6.4 | inactive |  | pKa [16]: 3.28; ILS (P388 [5]): 42
21 | CN(C)CCCNC(=O)c1cccc2ccc(-c3ccccc3)nc12 | 1140 | 5.62 | 5.9 | inactive |  | ILS at 100 mg/kg/day (P388 [5]): 71%
22 | CN(C)CCNC(=O)c1cccc2ccc(-c3ccccc3Cl)nc12 | 8100 | 5.12 | 5.32 |  |  | ILS (P388 [11]): inactive
23 | O=C(NCCN1CCOCC1)c1cccc2ccc(-c3ccccc3)nc12 | 44 | 5.61 | 6.12 |  |  | ILS (P388 [18]): inactive
24 | Br.Br.CN(C)CCNC(=O)c1cccc2ccc(-c3ccc(O)cc3)nc12 | 1280 | 6.48 | 6.3 | inactive |  | ILS (P388 [5]): 22
25 | CN(C)CCNC(=O)c1cccc2ccc(-c3ccc4ccccc4c3)nc12 | 860 | 7.35 | 7 |  |  | ILS (P388 [10]): inactive
26 | CN(C)CCNC(=O)c1cccc2ccc(-c3ccc(Br)cc3)nc12 | 600 | 6.68 | 6.63 | inactive | 72 | 

— ChEMBL document CHEMBL1124392, “Potential antitumor agents. 57. 2-Phenylquinoline-8-carboxamides as "minimal" DNA-intercalating antitumor agents with in vivo solid tumor activity” (J Med Chem, 1989)
